Experimental data from ChEMBL document CHEMBL1944523, “Benzimidazolones: a new class of selective peroxisome proliferator-activated receptor γ (PPARγ) modulators” (J Med Chem, 2011).

Columns and labels:
[1] = Half life in rat at 0.5 mg/kg, iv and 2 mg/kg, po by LC-MS/MS analysis; format: ADME, organism-based; settings: in vivo
Procedure, shortened: (§1)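 Rat pharmacokinetics: 2 mpk oral in 5% methylcellulose, 0.5 mpk iv in ethanol/PEG400/water (1/4/5). Blood sampled at set intervals; plasma acidified with 0.5 M formate buffer pH 3.0, acetonitrile-precipitated, quantified by LC−MS−MS against spiked control-plasma calibration curves.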

[2] = target: T1, Peroxisome proliferator-activated receptor gamma (Homo sapiens, UniProt P37231); experiment: Partial agonist activity at human PPARgamma LBD assessed as activation of Src-1 by HTRF assay; format: functional
T1 sequence (P37231 whole entry): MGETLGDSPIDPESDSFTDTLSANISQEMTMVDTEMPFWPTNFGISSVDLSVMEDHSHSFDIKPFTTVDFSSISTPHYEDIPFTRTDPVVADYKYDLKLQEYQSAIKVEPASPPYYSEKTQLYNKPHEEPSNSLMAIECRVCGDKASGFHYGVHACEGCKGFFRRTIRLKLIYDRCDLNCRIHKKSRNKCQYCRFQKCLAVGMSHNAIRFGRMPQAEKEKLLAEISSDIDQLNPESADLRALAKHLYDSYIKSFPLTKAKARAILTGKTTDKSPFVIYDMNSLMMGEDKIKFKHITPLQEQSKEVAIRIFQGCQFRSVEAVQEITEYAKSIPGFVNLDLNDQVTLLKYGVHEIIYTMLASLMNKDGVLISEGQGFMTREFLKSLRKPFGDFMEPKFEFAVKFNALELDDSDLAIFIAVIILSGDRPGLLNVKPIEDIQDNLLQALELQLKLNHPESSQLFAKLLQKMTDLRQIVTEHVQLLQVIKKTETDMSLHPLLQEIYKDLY

[3] = target: T2, Peroxisome proliferator-activated receptor alpha (Homo sapiens, UniProt Q07869); experiment: Binding affinity to human PPARalpha expressed in COS-1 by scintillation proximity assay
T2 sequence (Q07869 whole entry): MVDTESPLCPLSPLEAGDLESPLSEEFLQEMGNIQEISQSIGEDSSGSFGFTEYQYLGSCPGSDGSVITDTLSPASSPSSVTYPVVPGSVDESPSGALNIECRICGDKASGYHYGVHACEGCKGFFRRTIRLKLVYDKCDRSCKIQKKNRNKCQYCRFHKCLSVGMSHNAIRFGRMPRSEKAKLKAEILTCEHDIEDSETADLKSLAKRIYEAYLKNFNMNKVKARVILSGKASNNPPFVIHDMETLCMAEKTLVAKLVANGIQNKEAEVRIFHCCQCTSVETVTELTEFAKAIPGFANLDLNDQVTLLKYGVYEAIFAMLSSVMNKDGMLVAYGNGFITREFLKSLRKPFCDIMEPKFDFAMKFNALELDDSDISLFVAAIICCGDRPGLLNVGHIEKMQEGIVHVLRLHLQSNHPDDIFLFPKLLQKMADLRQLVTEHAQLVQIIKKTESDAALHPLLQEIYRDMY
Procedure, shortened: (§2)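 Scintillation proximity binding assay on PPAR receptors giving IC50; mean of three determinations.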

[4] = target: T1, Peroxisome proliferator-activated receptor gamma; experiment: Partial agonist activity at human PPARgamma LBD assessed as activation of PBP by HTRF assay; format: functional
[5] = target: T3, Peroxisome proliferator-activated receptor gamma (Homo sapiens) (UniProt P37231); experiment: Agonist activity at human PPARgamma expressed in COS-1 cells co-expressing with Gal4 by transactivation assay relative to rosiglitazone; format: functional, cell-based
T3 sequence (whole entry): T1 sequence (P37231 whole entry)
Procedure, shortened: (§3)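 GAL4-PPAR chimeric receptor transactivation in transiently co-transfected COS-1 cells with a GAL4-responsive reporter; potency as EC50 and maximum activation expressed relative to rosiglitazone; triplicate, mean reported.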

[6] = target: T1, Peroxisome proliferator-activated receptor gamma; experiment: Agonist activity at human PPARgamma expressed in COS-1 cells co-expressing with Gal4 by transactivation assay; format: functional, cell-based; procedure, shortened: as §3
[7] = Oral bioavailability in rat at 2 mg/kg by LC-MS/MS analysis; format: ADME, organism-based; settings: in vivo; procedure, shortened: as §1
Mus musculus = experiment: Antidiabetic activity in db/db C57BLKS/J-m +/+ Leprdb mouse assessed as reduction of glucose level at 30 mg/kg, po qd for 10 days measured on 11 relative to control; format: functional; set-up: scale not given: the % may be the effect or the level left
Procedure, shortened: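 Male db/db (C57BLKS/J-m +/+Leprdb) mice, 12−13 weeks old, seven per group, chow and water freely available; once-daily oral gavage in 0.25% methylcellulose vehicle for 11 days. Tail blood drawn just before next dose on days 0, 4, 7 and 11 for plasma glucose. Value is percent correction versus vehicle control; mean of n = 7; rosiglitazone 10 mpk positive control.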

[8] = target: T4, Peroxisome proliferator-activated receptor delta (Homo sapiens, UniProt Q03181); experiment: Binding affinity to PPARdelta by scintillation proximity assay; procedure, shortened: as §2
T4 sequence (Q03181 whole entry): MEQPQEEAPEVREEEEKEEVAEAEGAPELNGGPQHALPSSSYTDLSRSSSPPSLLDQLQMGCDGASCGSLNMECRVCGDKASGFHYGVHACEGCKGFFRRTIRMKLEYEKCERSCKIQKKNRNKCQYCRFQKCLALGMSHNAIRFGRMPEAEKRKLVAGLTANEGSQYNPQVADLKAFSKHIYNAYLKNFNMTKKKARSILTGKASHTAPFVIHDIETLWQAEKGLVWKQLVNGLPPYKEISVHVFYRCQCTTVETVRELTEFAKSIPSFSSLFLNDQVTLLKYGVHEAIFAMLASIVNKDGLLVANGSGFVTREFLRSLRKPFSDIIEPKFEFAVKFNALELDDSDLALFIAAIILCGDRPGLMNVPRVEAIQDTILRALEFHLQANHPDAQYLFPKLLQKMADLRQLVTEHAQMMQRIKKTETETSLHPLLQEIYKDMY

Rattus norvegicus [9] = experiment: Plasma clearance in rat at 0.5 mg/kg, iv and 2 mg/kg, po by LC-MS/MS analysis; format: ADME, organism-based; settings: in vivo; procedure, shortened: as §1
Rattus norvegicus [10] = experiment: Dose normalized AUC in rat at 2 mg/kg, po by LC-MS/MS analysis; format: ADME, organism-based; set-up: dose 2 mg/kg, route oral; settings: in vivo; procedure, shortened: as §1
[11] = target: T1, Peroxisome proliferator-activated receptor gamma; experiment: Binding affinity to human PPARgamma by scintillation proximity assay; procedure, shortened: as §2
[12] = target: T1, Peroxisome proliferator-activated receptor gamma; experiment: Partial agonist activity at human PPARgamma LBD assessed as activation of CBP1-453 by HTRF assay; format: functional
[13] = target: T1, Peroxisome proliferator-activated receptor gamma; experiment: Partial agonist activity at human PPARgamma LBD assessed as activation of PGC1 by HTRF assay; format: functional

Compound | IC50 [3] [nM] | Emax [5] [%] | EC50 [6] [nM] | IC50 [8] [nM] | IC50 [11] [nM] | also measured
COc1ccc2c(-n3c(=O)n(Cc4cc(O[C@H](C)C(=O)O)ccc4Cl)c4ccccc43)noc2c1 | > 50000 | 50 | 51.1 | > 50000 | 13.7 | half-life [1]: 6.9 h; EC50 [2]: > 50000 nM; EC50 [4]: 11 nM; bioavailability [7]: 97%; Activity (Mus musculus): 30%; clearance (Rattus norvegicus [9]): 7.3 mL/min/kg; AUC/dose (Rattus norvegicus [10]): 5 µM·kg·h/mg; EC50 [12]: 11 nM; EC50 [13]: 8 nM
Cc1c(C(=O)c2ccc(Cl)cc2)c2ccc(OC(F)(F)F)cc2n1Cc1cccc(O[C@@H](C(=O)O)C(C)C)c1 |  |  |  |  |  | EC50 [2]: 9 nM; EC50 [4]: 6 nM; EC50 [12]: 7 nM; EC50 [13]: 5 nM
C[C@@H](Oc1cc(Cn2c(=O)n(-c3nc4ccc(Cl)cc4s3)c3ccc(C(F)(F)F)cc32)ccc1Cl)C(=O)O | > 50000 |  |  | > 50000 | 1370 | 
COc1ccc2c(-n3c(=O)n(Cc4ccc(Cl)c(O[C@H](C)C(=O)O)c4)c4cc(OC(F)(F)F)ccc43)noc2c1 | > 50000 | 39 | 11.4 | > 50000 | 3.2 | 
C[C@@H](Oc1cc(Cn2c(=O)n(-c3noc4ccc(Cl)cc34)c3ccc(C(F)(F)F)cc32)ccc1Cl)C(=O)O | > 50000 | 36 | 120 | > 50000 | 35.4 | 
COc1ccc2c(-n3c(=O)n(Cc4ccc(Cl)c(O[C@H](C)C(=O)O)c4)c4cc(C(F)(F)F)ccc43)noc2c1 | > 50000 | 28 | 103 | > 50000 | 4.1 | 
Cc1cccc2c(-n3c(=O)n(Cc4ccc(Cl)c(O[C@H](C)C(=O)O)c4)c4cc(C(F)(F)F)ccc43)noc12 | > 50000 | 25 | 4.1 | > 50000 | 9.2 | 
Cc1c(C(=O)c2ccc(Cl)cc2)c2ccc(OC(F)(F)F)cc2n1Cc1cccc(O[C@H](C)C(=O)O)c1 |  |  |  |  |  | EC50 [2]: > 50000 nM; EC50 [4]: 5 nM; EC50 [12]: 6 nM; EC50 [13]: 5 nM
COc1ccc2c(-n3c(=O)n(Cc4cccc([C@@]5(C)OC(O)=NC5=O)c4)c4cc(C(F)(F)F)ccc43)noc2c1 | > 50000 |  | 237 | > 50000 | 93 | 
CC[C@@H](Oc1cccc(Cn2c(=O)n(-c3noc4cc(OC)ccc34)c3ccc(C(F)(F)F)cc32)c1)C(=O)O | > 50000 |  |  | > 50000 | 3660 | 
COc1ccc2c(-n3c(=O)n(Cc4ccccc4[C@@]4(C)OC(=O)NC4=O)c4cc(C(F)(F)F)ccc43)noc2c1 | > 50000 |  |  | > 50000 | 6630 | 
Cc1ccc2onc(-n3c(=O)n(Cc4ccc(Cl)c(O[C@H](C)C(=O)O)c4)c4cc(C(F)(F)F)ccc43)c2c1 | > 50000 | 53 | 3000 | > 50000 | 11.2 | 
COc1ccc2c(-n3c(=O)n(Cc4ccc([C@@]5(C)OC(=O)NC5=O)cc4)c4cc(C(F)(F)F)ccc43)noc2c1 | > 50000 |  |  | > 50000 | 2180 | 
